ChEMBL document CHEMBL1127367, “Antiproliferative properties of polyamine analogues: a structure-activity study” (J Med Chem, 1994)

Columns and labels:
L1210 [1] = test: Compound was evaluated for its impact on spermine levels after 48 hr at concentration 14 uM; assay type: functional, Mus musculus
In short: (§1)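 Murine L1210 leukemia cells in log-phase suspension (RPMI-1640, 10% NuSerum, 2% HEPES-MOPS, 1 mM aminoguanidine, 37 °C, 5% CO2) exposed to analogue for 48 h. Cells washed twice in cold RPMI-1640, extracted with 0.6 N perchloric acid, and polyamines quantified by HPLC. Spermine is reported as % of untreated control.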

L1210 [2] = test: Compound level in L1210 cells after 48 hours of incubation at initial concentration of 70 uM is expressed as nmol/10e6 cells; assay type: functional, Mus musculus
In short: (§2)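 Murine L1210 leukemia cells were kept in logarithmic growth as a suspension in RPMI-1640 with 10% NuSerum, 2% HEPES-MOPS buffer and 1 mM aminoguanidine, at 37 °C under 5% CO2. Log-phase cells were exposed to the analogue for 48 h. Intracellular analogue content is reported per 10^6 cells.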

L1210 [3] = test: Compound was evaluated for its impact on putrescine (Put) levels after 48 hr at concentration 14 uM; assay type: functional, Mus musculus
In short: (§3)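 L1210 suspension cultures were grown in RPMI-1640 with 10% NuSerum, 2% HEPES-MOPS and 1 mM aminoguanidine (37 °C, 5% CO2). Log-phase cells were treated for 48 h, then washed twice in cold RPMI-1640 and pelleted. Pellets were extracted with 0.6 N perchloric acid, and supernatants were held at −20 °C until HPLC. Polyamine levels are given as % of untreated controls.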

L1210 [4] = test: In vitro inhibition of L1210 growth after 48 hours.; assay type: functional, cell-based; details: Mus musculus, L1210, 48 h
In short: (§4)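 Log-phase L1210 cultures (0.5–1.0 × 10^5 cells/mL) treated with analogue diluted in sterile water and filter-sterilized. After 48 h, cells were reseeded and grown a further 48 h for the 96 h point. Cells counted by Coulter counter. % growth = (treated − inoculum)/(untreated − inoculum) × 100.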

[5] = target: T1, Ornithine decarboxylase (Mus musculus) (UniProt P00860); test: Inhibition of ornithine decarboxylase (ODC) activity; assay type: functional; set-up: concentration or dose not given beside the values
T1 sequence (whole entry): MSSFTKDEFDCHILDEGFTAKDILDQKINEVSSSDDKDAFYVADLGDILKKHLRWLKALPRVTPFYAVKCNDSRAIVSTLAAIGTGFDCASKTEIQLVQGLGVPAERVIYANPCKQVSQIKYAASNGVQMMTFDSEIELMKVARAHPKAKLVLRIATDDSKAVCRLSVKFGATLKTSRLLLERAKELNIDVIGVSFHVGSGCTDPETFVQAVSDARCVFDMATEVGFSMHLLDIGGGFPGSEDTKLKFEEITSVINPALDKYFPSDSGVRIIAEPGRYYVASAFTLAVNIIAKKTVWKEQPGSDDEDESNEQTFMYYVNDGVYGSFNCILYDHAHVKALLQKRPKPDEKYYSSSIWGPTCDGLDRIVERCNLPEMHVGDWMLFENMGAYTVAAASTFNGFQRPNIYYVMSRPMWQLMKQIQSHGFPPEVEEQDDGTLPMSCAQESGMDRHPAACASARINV

L1210 [6] = test: Compound was evaluated for its impact on spermidine levels after 48 hr at concentration 14 uM; assay type: functional, Mus musculus; in short: as §3
L1210 [7] = test: Compound was evaluated for its impact on spermidine levels after 48 hr at concentration 70 uM; assay type: functional, Mus musculus; in short: as §3
L1210 [8] = test: Compound was evaluated for its impact on putrescine (Put) levels after 48 hr at concentration 70 uM; assay type: functional, Mus musculus; in short: as §3
L1210 [9] = test: Compound level in L1210 cells after 48 hours of incubation at initial concentration of 14 uM is expressed as nmol/10e6 cells; assay type: functional, Mus musculus; in short: as §2
L1210 [10] = test: Inhibition of radiolabeled spermidine uptake into L1210 cells in vitro.; assay type: functional, cell-based, Mus musculus
L1210 [11] = test: In vitro inhibition of L1210 growth after 96 hours.; assay type: functional, cell-based; details: Mus musculus, L1210, 96 h; in short: as §4
L1210 [12] = test: Compound was evaluated for its impact on spermine levels after 48 hr at concentration 70 uM; assay type: functional, Mus musculus; in short: as §1
[13] = target: T2, S-adenosylmethionine decarboxylase proenzyme 1 (Mus musculus) (UniProt P0DMN7); test: Inhibition of S-Adenosyl-methionine decarboxylase (AdoMetDC) activity; assay type: functional; set-up: concentration or dose not given beside the values
T2 sequence (whole entry): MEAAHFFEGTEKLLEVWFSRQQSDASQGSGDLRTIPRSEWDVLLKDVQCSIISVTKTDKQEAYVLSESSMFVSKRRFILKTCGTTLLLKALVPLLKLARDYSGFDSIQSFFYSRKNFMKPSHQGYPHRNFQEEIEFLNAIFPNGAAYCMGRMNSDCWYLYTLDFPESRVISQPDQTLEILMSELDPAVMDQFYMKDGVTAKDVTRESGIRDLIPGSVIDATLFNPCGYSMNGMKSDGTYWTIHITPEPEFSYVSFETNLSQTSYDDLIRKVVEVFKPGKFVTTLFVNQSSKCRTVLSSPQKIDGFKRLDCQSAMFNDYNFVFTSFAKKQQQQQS

[14] = target: Spermidine/spermine N(1)-acetyltransferase (SAT) (Mus musculus) (UniProt Q6P8J2+P48026); test: […] spermidine/spermine N1-Acetyltransferase (SSAT) activity; assay type: functional; set-up: concentration or dose not given beside the values
Sequence of Spermidine/spermine N(1)-acetyltransferase (SAT) (Mus musculus) (P48026 whole entry, looked up): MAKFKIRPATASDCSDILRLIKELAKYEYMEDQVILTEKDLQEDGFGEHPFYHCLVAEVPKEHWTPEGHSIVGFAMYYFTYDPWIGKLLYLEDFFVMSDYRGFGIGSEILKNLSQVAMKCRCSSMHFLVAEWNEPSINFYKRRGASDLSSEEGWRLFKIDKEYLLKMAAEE
Sequence of Spermidine/spermine N(1)-acetyltransferase (SAT) (Mus musculus) (Q6P8J2 whole entry, looked up): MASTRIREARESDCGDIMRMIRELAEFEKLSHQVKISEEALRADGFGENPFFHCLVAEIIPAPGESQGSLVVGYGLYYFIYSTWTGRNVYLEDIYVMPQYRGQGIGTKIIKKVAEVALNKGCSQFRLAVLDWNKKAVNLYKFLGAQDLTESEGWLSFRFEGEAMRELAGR

L1210 [15] = test: Compound was evaluated for its impact on putrescine (Put) levels after 48 hr at concentration 20 uM; assay type: functional, Mus musculus; in short: as §3
L1210 [16] = test: Compound was evaluated for its impact on spermidine levels after 48 hr at concentration 100 uM; assay type: functional, Mus musculus
L1210 [17] = test: Compound was evaluated for its impact on spermidine levels after 48 hr at concentration 20 uM; assay type: functional, Mus musculus; in short: as §3
L1210 [18] = test: Compound was evaluated for its impact on spermine […] levels after 48 hr at concentration 20 uM; assay type: functional, Mus musculus; in short: as §3
L1210 [19] = test: Compound was evaluated for its impact on putrescine (Put) levels after 48 hr at concentration 100 uM; assay type: functional, Mus musculus
L1210 [20] = test: Compound was evaluated for its impact on spermine […] levels after 48 hr at concentration 100 uM; assay type: functional, Mus musculus; in short: as §3
L1210 [21] = test: Compound was evaluated for its impact on spermine levels after 48 hr at concentration 0.4 uM; assay type: functional, Mus musculus; in short: as §1
L1210 [22] = test: Compound was evaluated for its impact on spermidine levels after 48 hr at concentration 2 uM; assay type: functional, Mus musculus; in short: as §3
L1210 [23] = test: Compound was evaluated for its impact on spermidine levels after 48 hr at concentration 10 uM; assay type: functional, Mus musculus; in short: as §3
L1210 [24] = test: Compound was evaluated for its impact on spermidine levels after 48 hr at concentration 0.4 uM; assay type: functional, Mus musculus; in short: as §3
L1210 [25] = test: Compound was evaluated for its impact on spermine levels after 48 hr at concentration 10 uM; assay type: functional, Mus musculus; in short: as §1
L1210 [26] = test: Compound was evaluated for its impact on putrescine (Put) levels after 48 hr at concentration 2 uM; assay type: functional, Mus musculus; in short: as §3
L1210 [27] = test: Compound was evaluated for its impact on spermine levels after 48 hr at concentration 2 uM; assay type: functional, Mus musculus; in short: as §1
L1210 [28] = test: Compound was evaluated for its impact on putrescine (Put) levels after 48 hr at concentration 0.4 uM; assay type: functional, Mus musculus; in short: as §3
L1210 [29] = test: Compound was evaluated for its impact on putrescine (Put) levels after 48 hr at concentration 10 uM; assay type: functional, Mus musculus; in short: as §3

SMILES: CCNCCCCNCCCCNCCCCN
- Polyamine (L1210 [1]): 26%
- Activity (L1210 [2]): 3.22
- Polyamine (L1210 [3]): 0%
- IC50 (L1210 [4]): 14 µM
- Activity [5]: 3%
- Polyamine (L1210 [6]): 0%
- Polyamine (L1210 [7]): 0%
- Polyamine (L1210 [8]): 0%
- Activity (L1210 [9]): 2.99
- Ki (L1210 [10]): 1100 nM
- IC50 (L1210 [11]): 170 nM
- Polyamine (L1210 [12]): 26%
- Activity [13]: 41%
- Activity [14]: 110%

SMILES: CC(C)NCCCCNCCCCNCCCCNC(C)C
- Polyamine (L1210 [15]): 0%
- IC50 (L1210 [4]): 20 µM
- Polyamine (L1210 [16]): 7%
- Polyamine (L1210 [17]): 17%
- Activity [5]: 90%
- Polyamine (L1210 [18]): 83%
- Ki (L1210 [10]): 8100 nM
- IC50 (L1210 [11]): 60 nM
- Activity [13]: 78%
- Activity [14]: 130%
- Polyamine (L1210 [19]): 0%
- Polyamine (L1210 [20]): 67%

SMILES: CCNCCCCNCCCCNCCCCNC(C)(C)C
- IC50 (L1210 [4]): 0.4 µM
- Polyamine (L1210 [21]): 75%
- Activity [5]: 79%
- Polyamine (L1210 [22]): 68%
- Polyamine (L1210 [23]): 10%
- Polyamine (L1210 [24]): 96%
- Ki (L1210 [10]): 3000 nM
- IC50 (L1210 [11]): 30 nM
- Polyamine (L1210 [25]): 77%
- Activity [13]: 81%
- Polyamine (L1210 [26]): 78%
- Polyamine (L1210 [27]): 63%
- Polyamine (L1210 [28]): 133%
- Polyamine (L1210 [29]): 0%
